# Bioassay records: PubChem BioAssay, Sanford-Burnham Center for Chemical Genomics
# CXCR6 inh = blocks human CXCR6 beta-arrestin recruitment. inhibition, % at 20 µM. CHO-K1 PathHunter CXCR6 beta-arrestin, luminescence. O00574. 360,000 compounds, 0.36% hits; in the data active = inhibition above about 34%, passing the limit was not always enough;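 note: antagonist mode with CXCL16 agonist at 10 nM final; 0% = 10 nM CXCL16 with DMSO and 100% = unstimulated wells without agonist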
# Target sequence (O00574 whole entry, looked up): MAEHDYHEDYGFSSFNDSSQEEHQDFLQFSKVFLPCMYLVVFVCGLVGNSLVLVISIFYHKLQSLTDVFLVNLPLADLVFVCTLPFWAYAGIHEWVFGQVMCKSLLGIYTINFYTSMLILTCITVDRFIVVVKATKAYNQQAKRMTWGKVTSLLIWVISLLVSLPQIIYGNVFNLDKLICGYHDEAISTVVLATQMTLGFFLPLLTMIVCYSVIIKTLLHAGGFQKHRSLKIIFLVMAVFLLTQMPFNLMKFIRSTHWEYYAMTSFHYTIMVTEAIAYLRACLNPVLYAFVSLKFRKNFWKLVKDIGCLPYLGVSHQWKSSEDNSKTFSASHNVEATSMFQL
# EBI2 antag = EBI2 (human) antagonism; inhibition, % at 5 µM; EBI2 beta-arrestin recruitment, luminescence, 7a,25-OHC stimulated; 360,000 compounds, 0.81% hits; P32249; in the data active = inhibition above about 38%;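 note: enzyme fragment complementation signal reports receptor beta-arrestin coupling in cells; 0% = agonist plus DMSO wells and 100% = wells without agonist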
# APJ agonist = agonists of human APJ apelin receptor; activation, % at 20 µM; 330,000 compounds, 0.11% hits; CHO-K1 APJ PathHunter beta-arrestin, luminescence; 0% DMSO wells, 100% apelin; P35414;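 active = activation more than six SD over the plate average, tested at 20 µM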;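 note: 0% = DMSO alone and 100% = apelin-13 at 10 nM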
#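 assay system = CHO-K1 APJ beta-arrestin complementation cell line | input = cell density 1000 per well | dosing = compound 20 µM once, DMSO 1% | timing = compound 90 min 25 °C, reagent 1 h | measured by = luminescence from split beta-galactosidase complementation, Galacton Star/Emerald II substrate | read-out basis = APJ agonist activity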
# APJ antagonist = antagonists of human APJ apelin receptor. CHO-K1 APJ beta-arrestin complementation, luminescence. inhibition, % at 20 µM. 330,000 compounds, 0.32% hits. AID 2521;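 active = inhibition above about 40% at 20 µM, limit read from the data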;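 note: cells challenged with 10 nM apelin-13 agonist together with compound; plate controls were apelin-13 plus DMSO wells for no effect and DMSO wells lacking apelin-13 for full effect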
# CCR6 antag = blocks CCL20-driven beta-arrestin recruitment at human CCR6; P51684; 340,000 compounds, 0.49% hits; AID 493098; inhibition, % at 20 µM; CHO-K1 CCR6 PathHunter beta-arrestin, luminescence, CCL20-stimulated;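 active = compounds whose inhibition of the agonist-driven luminescence signal at 20 µM reaches about 50%, limit read from the data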;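 note: cells stimulated with CCL20 at 14 nM final; plate controls were DMSO with CCL20 for no effect and DMSO without agonist for full effect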
# Numbers without * were called inactive; · = not tested or not shown. A selection: hits, their analogues and other compounds. The true share with any hit is near 1.5%.
SMILES,CXCR6 inh,EBI2 antag,APJ agonist,APJ antagonist,CCR6 antag
O=C(Nc1nc(-c2ccccc2)cs1)C1CCCN(S(=O)(=O)c2ccccc2)C1 (stereo unspecified),-8,-14,7,6,66*
Cc1cc(C)c2c(=O)n(CC(=O)Nc3cccc(Cl)c3C)sc2n1,80*,2,2,-13,12
CCN(CC)c1ccc2c(C)c(Cl)c(=O)oc2c1,1,-3,-1,-3,-3
CCN(CC(=O)Nc1c(F)cccc1F)C(=O)c1cc(C)nc2ccccc12,7,-1,-7,-7,1
COC(=O)C1(Cc2cc(-c3ccc(Cl)cc3)no2)CCN(C(=O)OC(C)(C)C)CC1,-3,0,-3,-50,12
Cc1ccc(/C=C/C(=O)NCCc2ccccc2)o1,7,6,-3,15,83*
CC(NNC(=S)N1CCN(c2ccccn2)CC1)c1nccc2ccccc12 (stereo unspecified),26,1,·,·,64*
CC(=O)OCCCNc1cc(SCc2ccco2)c2nonc2c1[N+](=O)[O-],28,8,-2,15,55*
CC(C)(C)c1ccc(C(=O)NNC(=O)CNC(=O)c2cccs2)cc1,6,-14,0,-1,5
COc1ccc(C(=O)CC(=O)C(=O)Nc2ccc(Cl)cc2)cc1,18,-12,·,·,53*
CC(=O)N(C1CC(C)C(C#N)(C#N)C1(C#N)C#N)N(C)C (stereo unspecified),34,-9,-2,15,78*
CC(C)OC(=O)CSc1nnc(-c2ccc(O)cc2)n1Cc1ccccc1,1,-6,-8,-8,13
CCCCNC(=S)NNC(=O)c1cc(-c2cccnc2)nc2ccccc12,22,1,-9,0,54*
COc1cc(/C=C/C(=O)NC(=O)c2ccccc2O)ccc1O,0,12,-11,19,19
COc1ccc(N2C(=O)CC(Sc3nnnn3-c3ccc(F)cc3)C2=O)cc1 (stereo unspecified),102*,-1,-2,-34,96*
COc1ccc(N2C(c3ccsc3)=Cc3cc4c(cc3C2c2c[nH]c3ccccc23)OCO4)cc1 (stereo unspecified),1,7,·,·,·
CCN(CC)c1ccc(/C=C(\C#N)C(=O)c2ccc(Br)cc2)cc1,30,45*,·,·,32
Cc1cccc(C)c1-n1nnnc1C(c1ccnc2ccccc12)N(CCN(C)C)Cc1ccccc1 (stereo unspecified),4,6,·,·,·
COc1ccc(N2CC(C(=O)N/N=C/c3cc([N+](=O)[O-])ccc3O)CC2=O)cc1 (stereo unspecified),16,4,-7,16,56*
O=c1c2c([N+](=O)[O-])cc([N+](=O)[O-])cc2sn1-c1ccc(Br)cc1,22,78*,0,-51,50*
Cc1ccc(C(=O)C(C)OC(=O)c2n[nH]c(=O)c3ccccc23)cc1 (stereo unspecified),-1,4,-3,-17,5
CNC(=S)N/N=C1\C(=O)c2cccc3cccc1c23,37,17,-5,39,52*
O=C1C(Nc2ccccc2)=C(NS(=O)(=O)c2ccccc2)C(=O)c2ccccc21,18,5,-3,-28,50*
COc1ccc(-c2nc3ccc(C)cn3c2Cc2cccc(Cl)c2)cc1OC,25,32,·,·,·
Cc1ccccc1C(=O)NC(=S)Nc1ccc(S(=O)(=O)N2CCN(C)CC2)cc1,19,8,-4,5,61*
SMILES,CXCR6 inh,EBI2 antag,APJ agonist,APJ antagonist,CCR6 antag
CC1(C)CC(O)C(C(O)c2cccc([N+](=O)[O-])c2)C(C)(C)N1 (stereo unspecified),14,-1,-1,-17,-1
Cc1ccc(CNC(=O)C2CCC(=O)N(CCc3ccc(Cl)cc3)C2)cc1 (stereo unspecified),3,49*,-5,5,8
Cc1n[nH]c(C)c1Sc1ccccc1N=Cc1cc(Cl)cc([N+](=O)[O-])c1O,55*,14,-2,23,44
CCOC(=O)c1c(SCCN2CCCCC2)n(-c2ccccc2)c(=S)n(-c2ccccc2)c1=O,86*,9,·,·,99*
COC(=O)N/N=C/c1cc(N=Nc2ccccc2)ccc1O,29,-11,1,-17,39
CCN(CC(=O)NCc1ccc(F)cc1)C(=O)Cc1ccc(OC)cc1,-2,3,-2,-5,-5
CN1CCN(C2=C(Cl)C(=O)C(c3cnc(N4CCCCC4)s3)=C(Cl)C2=O)CC1,30,-2,11,11,74*
CN1CCN(c2ccc([N+](=O)[O-])c(-n3nc(-c4ccccc4)c4ccccc4c3=O)c2)CC1,18,-3,-4,15,52*
